From PMC3330681 (Scientific Reports, 2012)

Tests used:
Assay type in all cases: cell-based
GPR35 [1] = biological target: T1, GPR35 (Homo sapiens, UniProt Q9HC97); experiment: Dynamic mass redistribution; settings: for DMR signal in DMR agonism profiling (in words): doses up to 1 mM
GPR35 [2] = biological target: T1, GPR35; experiment: Tango β-arrestin translocation gene reporter assay in U2OS-GPR35-bla cells; settings: for Efficacy Tango (maximal response): normalized to maximal response of zaprinast within the same plate
GPR35 [3] = biological target: T1, GPR35; experiment: DMR antagonist assay: SPB05142 blocking the agonist-induced DMR in HT-29 cells; settings: for DMR of the agonist in the presence of 64 μM SPB05142: HT-29 cells
Procedure, shortened: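 HT-29 cells in McCoy's 5a with 10% FBS were grown overnight to confluence on resonant waveguide biosensor plates, washed into HBSS and equilibrated 1 hr at 26°C. GPR35 antagonist pretreatment lasted 1 hr, then baseline, then agonist at a fixed dose. DMR was recorded for about 1 hr and background-corrected.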

GPR35 [4] = biological target: T1, GPR35; experiment: Receptor internalization assay; settings: HT-29, 1 hr; 50 μM gentisate, 2 mM L-DOPA, 50 μM DHICA, 500 μM DOPAC, 5 μM reverse T3, 200 μM T4, 50 μM 3-nitrotyrosine
Procedure, shortened: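 HT-29 cells (McCoy's 5a, 10% FBS, 37°C/5% CO2) were seeded on chamber slides at 10,000 cells/well for 24 hrs, then given a test compound at a fixed dose or DMSO vehicle for 1 hr at 37°C. Cells were fixed in 4% formaldehyde, permeabilized, and stained with intracellular-domain anti-GPR35 (1:500, 24 hrs) and an Alexa Fluor 594 secondary. Confocal imaging followed.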

[5] = DMR agonism, HT-29 cells, maximal DMR amplitude within 1 hr
[6] = U2OS-GPR35-bla cells, β-arrestin translocation

T1 sequence (Q9HC97 whole entry): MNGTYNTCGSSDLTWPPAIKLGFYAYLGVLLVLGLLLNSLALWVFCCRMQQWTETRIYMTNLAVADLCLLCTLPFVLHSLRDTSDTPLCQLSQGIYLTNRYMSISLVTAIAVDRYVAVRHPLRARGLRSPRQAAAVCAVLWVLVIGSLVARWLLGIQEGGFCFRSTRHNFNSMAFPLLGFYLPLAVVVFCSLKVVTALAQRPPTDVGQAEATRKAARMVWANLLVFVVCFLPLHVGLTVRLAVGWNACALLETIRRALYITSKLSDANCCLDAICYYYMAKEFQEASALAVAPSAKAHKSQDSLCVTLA

Row | Structure (SMILES) | EC50 (GPR35 [1]) | Efficacy DMR (maximal response) (GPR35 [1]; HT-29 cells) | DMR signal in DMR agonism profiling (in words) (GPR35 [1]; HT-29 cells) | EC50 (GPR35 [2]) | Efficacy Tango (maximal response) (GPR35 [2]; U2OS-GPR35-bla cells) | EC50 DMR (GPR35 [1]; [5]) | EC50 Tango (GPR35 [2]; [6]) | also measured
1 | O=C(O)CCc1ccc(O)c(O)c1 [Dihydrocaffeic acid, 3-(3,4-dihydroxyphenyl)propionic acid] | 342 ± 41 µM | 293±12 pm | active | 186 ± 21 µM | 46 % Zaprinast |  |  | DMR of the agonist in the presence of 64 μM SPB05142 (GPR35 [3]): residual DMR signal
2 | O=C([O-])/C=C/C(=O)[O-].[Na+].[Na+] [Sodium fumarate, sodium fumarate] |  |  |  |  |  | Inactive | Inactive | 
3 | NC(Cc1ccc(O)cc1)C(=O)O (racemic) [DL-Tyrosine, DL-tyrosine] |  |  |  |  |  | Inactive | Inactive | 
4 | NC(Cc1ccccc1)C(=O)O (racemic) [DL-Phenylalanine, DL-phenylalanine] |  |  |  |  |  | Inactive | Inactive | 
5 | O=C(O)c1cccnc1Nc1cccc(C(F)(F)F)c1 [Niflumic acid, reference compound] |  | 223±11 pm |  |  | 39 % Zaprinast |  |  | 
6 | O=C(O)c1cc(=O)c2ccccc2[nH]1 [Kynurenic acid, reference compound] |  | 203±13 pm |  | > 500 µM | >60 % Zaprinast |  |  | 
7 | N[C@@H](Cc1cc(I)c(Oc2cc(I)c(O)c(I)c2)c(I)c1)C(=O)O [L-Thyroxine (T4), L-thyroxine, reference compound] | > 500 µM | >100 pm |  | > 500 µM | >20 % Zaprinast |  |  | 
8 | O=C(O)Cc1ccc(O)cc1 [4-Hydroxyphenylacetate, 4-hydroxyphenylacetate] |  |  |  |  |  | Inactive | Inactive | 
9 | N[C@@H](Cc1ccccc1)C(=O)O [L-Phenylalanine, L-phenylalanine] |  |  |  |  |  | Inactive | Inactive | 
10 | O=C(/C=C/c1ccc(O)c(O)c1)O[C@H](Cc1ccc(O)c(O)c1)C(=O)O [Rosmarinate, rosmarinate] | 29.4 ± 2.7 µM | 320±11 pm | active | 169 ± 17 µM | 63 % Zaprinast |  |  | 
11 | O=C([O-])c1cc(=O)c2c(OCC(O)COc3cccc4oc(C(=O)[O-])cc(=O)c34)cccc2o1.[Na+].[Na+] [Cromolyn disodium, reference compound] |  | 252±16 pm |  |  | 97 % Zaprinast |  |  | EC50 (GPR35 [1]; read-out: EC50 DMR, DMR agonism, HT-29 cells, maximal DMR amplitude within 1 hr): 0.52 ± 0.04 µM; EC50 (GPR35 [2]; read-out: EC50 Tango, U2OS-GPR35-bla cells, β-arrestin translocation): 9.67 ± 0.71 µM
12 | N[C@@H](Cc1ccc(O)c(O)c1)C(=O)O [L-DOPA, 3,4-dihydroxy-L-phenylalanine, reference compound] | > 500 µM | Off-target | did not reach a saturated level up to 1 mM |  |  |  | Inactive | GPR35 internalization (GPR35 [4]): obvious internalization
13 | OCC(O)c1ccc(O)c(O)c1 (stereo not drawn) [DHPG, 3,4-dihydroxyphenylglycol] | 239 ± 37 µM | 310±12 pm | active | 563 ± 67 µM | 18 % Zaprinast |  |  | DMR of the agonist in the presence of 64 μM SPB05142 (GPR35 [3]): residual DMR signal
14 | COc1cc(CCN)ccc1O [3-Methoxytyramine, 3-methoxytyramine] |  |  |  |  |  | Inactive | Inactive | 
15 | N[C@@H](Cc1cc(I)c(O)c(I)c1)C(=O)O [3,5-Diiodo-L-tyrosine, 3,5-diiodo-L-tyrosine] | 304 ± 45 µM | 254±19 pm | clear dose-dependent DMR |  |  |  | Inactive | 
16 | C[C@](N)(Cc1ccc(O)c(O)c1)C(=O)O [α-methyl-L-DOPA, reference compound] |  |  |  |  |  | Inactive | Inactive | 
17 | N[C@@H](Cc1ccc(O)c(I)c1)C(=O)O [3-Iodo-L-tyrosine, 3-iodo-L-tyrosine] | > 500 µM | >50 pm |  |  |  |  | Inactive | DMR signal at 1 mM (in words) (GPR35 [1]; HT-29 cells, 1 mM): small but detectable DMR
18 | N[C@@H](Cc1ccc(O)cc1)C(=O)O [L-Tyrosine, L-tyrosine] |  |  |  |  |  | Inactive | Inactive | 
19 | COC(=O)c1cnn(-c2ccc(F)cc2F)c1C=NNC(=S)NC(C)(C)C [SPB05142, methyl-5-[(tert-butylcarbamothioylhydrazinylidene)-methyl]-1-(2,4-difluorophenyl)-pyrazole-4-carboxylate, reference compound] |  |  | little or no DMR signal |  |  |  |  | Activity in Tango β-arrestin translocation assay (in words) (GPR35 [2]; U2OS-GPR35-bla cells): inactive; Inhibition by SPB05142 of the DMR of DOPA (GPR35 [3]; HT-29, agonist at EC50 to EC80): partially inhibited; Inhibition by SPB05142 of the DMR arising from all other eleven agonists (GPR35 [3]; HT-29, each agonist at EC50 to EC80): dose-dependently inhibited; IC50 Antagonist (SPB05142 to block the DMR of the agonist) (GPR35 [3]; against homogentisate, HT-29): No inhibition
20 | N[C@@H](Cc1ccc(Oc2cc(I)c(O)c(I)c2)c(I)c1)C(=O)O [Reverse T3, 3,3′,5′-triiodothyronine] | 5.89 ± 0.39 µM | 276±12 pm | clear dose-dependent DMR | 108 ± 9 µM | 108 % Zaprinast |  |  | Activity in Tango β-arrestin translocation assay (in words) (GPR35 [2]; U2OS-GPR35-bla cells): full agonist; GPR35 internalization (GPR35 [4]): obvious internalization
21 | COc1cc(CC(=O)O)ccc1O [Homovanillic acid, homovanillic acid] |  |  |  |  |  | Inactive | Inactive | 
22 | CCCOc1ccccc1-c1nc2nn[nH]c2c(=O)[nH]1 [Zaprinast, reference compound] |  | 250±17 pm |  |  | 100 % Zaprinast |  |  | 
23 | O=C(O)c1cc2cc(O)c(O)cc2[nH]1 [DHICA, 5,6-dihydroxyindole-2-carboxylic acid] | 24.2 ± 2.7 µM | 310±11 pm | clear dose-dependent and saturable DMR | 22.9 ± 1.6 µM | 75 % Zaprinast |  |  | Activity in Tango β-arrestin translocation assay (in words) (GPR35 [2]; U2OS-GPR35-bla cells): robust FRET signal; GPR35 internalization (GPR35 [4]): obvious internalization
24 | CCOC(=O)Cc1ccc(O)c(OC)c1 [Ethyl homovanillate, ethyl homovanillate] |  |  |  |  |  | Inactive |  | 
25 | N[C@@H](Cc1ccc(O)c([N+](=O)[O-])c1)C(=O)O [3-Nitro-L-tyrosine, 3-nitro-L-tyrosine] | 142 ± 27 µM | 330±13 pm | robust DMR signal | > 500 µM | >20 % Zaprinast |  |  | Activity in Tango β-arrestin translocation assay (in words) (GPR35 [2]; U2OS-GPR35-bla cells): able to result in β-arrestin translocation
26 | O=C(O)Cc1ccc(O)c(O)c1 [DOPAC, 3,4-Dihydroxyphenylacetic acid] | > 500 µM | >200 pm | active | 106 ± 7 µM | 44 % Zaprinast |  |  | DMR of the agonist in the presence of 64 μM SPB05142 (GPR35 [3]): residual DMR signal; GPR35 internalization (GPR35 [4]): obvious internalization
